Experimental data as given in ChEMBL document CHEMBL1926569, “Novel (E)-1-(4-methyl-2-(alkylamino)thiazol-5-yl)-3-arylprop-2-en-1-ones as potent antimicrobial agents” (2011).
In brackets after ≈: the same amount, converted by molar mass.

What was measured:
[1] = test system: Pseudomonas aeruginosa; experiment: Ratio of ampicillin MIC to compound MIC for Pseudomonas aeruginosa ATCC 27853; format: functional
[2] = test system: Aspergillus ochraceus; experiment: Antifungal activity against Aspergillus ochraceus ATCC 12066 incubated for 72 hrs followed by serial sub-cultivation for 72 hrs by serial dilution technique; format: functional; details: ATCC 12066, 72 h
Summary of the method: (§1)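 MFC: material from 72 h malt broth microdilution wells was serially sub-cultured into fresh broth plates and incubated a further 72 h at 28 °C. Fungicidal concentration is taken from growth after sub-culture. Duplicate, repeated three times.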

[3] = test system: Bacillus cereus; experiment: Antibacterial activity against clinical isolate of Bacillus cereus incubated for 24 hrs followed by serial sub-cultivation for 24 hrs by microdilution; format: functional
Summary of the method: (§2)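 MBC: after the 24 h LB broth microdilution (1.0 × 10⁴ CFU per well, 160 rpm), wells were serially sub-cultured into fresh broth plates and incubated a further 24 h. MBC is the lowest concentration with no visible growth, taken as 99.5% killing of the original inoculum. Duplicate, repeated three times.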

[4] = test system: Trichoderma viride; experiment: Antifungal activity against Trichoderma viride IAM 5061 incubated for 72 hrs followed by serial sub-cultivation for 72 hrs by serial dilution technique; format: functional; details: IAM 5061, 72 h; summary of the method: as §1
[5] = test system: Candida albicans; experiment: Antifungal activity against Candida albicans isolated from human incubated for 72 hrs followed by serial sub-cultivation for 72 hrs by serial dilution technique; format: functional; summary of the method: as §1
[6] = test system: Listeria monocytogenes; experiment: Antibacterial activity against Listeria monocytogenes NCTC 7973 after 24 hrs by microdilution method; format: functional; details: NCTC 7973, 24 h
Summary of the method: (§3)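 Broth microdilution in 96-well plates. Bacterial suspensions were adjusted in sterile saline to 1.0 × 10⁵ CFU/ml, prepared daily and kept at 4 °C. Compound was added to LB broth with 1.0 × 10⁴ CFU per well and shaken at 160 rpm for 24 h at […] (so in the source). MIC is the lowest concentration with no visible growth under a binocular microscope. OD655 was also read. Duplicate, repeated three times.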

[7] = test system: Enterococcus faecalis; experiment: Antibacterial activity against Enterococcus faecalis isolated from human after 24 hrs by microdilution method; format: functional; summary of the method: as §3
[8] = test system: Candida albicans; experiment: Ratio of ketoconazole to compound for Candida albicans isolated from human; format: functional
[9] = test system: Penicillium ochrochloron; experiment: Antifungal activity against Penicillium ochrochloron ATCC 9112 after 72 hrs by serial dilution technique; format: functional; details: ATCC 9112, 72 h
Summary of the method: (§4)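 Modified microdilution in 96-well plates. Fungi were kept on malt agar at 4 °C. Spores were washed off in sterile 0.85% saline with 0.1% Tween 80. Compounds were dissolved at 1 mg/ml in 5% DMSO with 0.1% Tween 80 and added to malt broth with inoculum. Plates were shaken at 160 rpm for 72 h at 28 °C. Duplicate, repeated three times.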

[10] = test system: Salmonella typhimurium; experiment: Antibacterial activity against Salmonella Typhimurium ATCC 13311 incubated for 24 hrs followed by serial sub-cultivation for 24 hrs by microdilution; format: functional, Salmonella enterica subsp. enterica serovar Typhimurium; details: Salmonella enterica, ATCC 13311, 24 h; summary of the method: as §2
[11] = test system: Penicillium ochrochloron; experiment: Ratio of ketoconazole to compound for Penicillium ochrochloron ATCC 9112; format: functional
[12] = test system: Trichoderma viride; experiment: Ratio of bifonazole to compound for Trichoderma viride IAM 5061; format: functional
[13] = test system: Aspergillus ochraceus; experiment: Antifungal activity against Aspergillus ochraceus after 72 hrs by serial dilution technique
[14] = test system: Enterococcus faecalis; experiment: Antibacterial activity against Enterococcus faecalis isolated from human incubated for 24 hrs followed by serial sub-cultivation for 24 hrs by microdilution; format: functional; summary of the method: as §2
[15] = test system: Talaromyces funiculosus; experiment: Antifungal activity against Penicillium funiculosum ATCC 36839 after 72 hrs by serial dilution technique; format: functional; details: ATCC 36839, 72 h; summary of the method: as §4
[16] = test system: Aspergillus ochraceus; experiment: Ratio of ketoconazole to compound for Aspergillus ochraceus ATCC 12066; format: functional
[17] = test system: Bacillus cereus; experiment: Antibacterial activity against clinical isolate of Bacillus cereus after 24 hrs by microdilution method; format: functional; summary of the method: as §3
[18] = test system: Aspergillus niger; experiment: Antifungal activity against Aspergillus niger ATCC 6275 incubated for 72 hrs followed by serial sub-cultivation for 72 hrs by serial dilution technique; format: functional; details: ATCC 6275, 72 h; summary of the method: as §1
[19] = test system: Aspergillus fumigatus; experiment: Antifungal activity against Aspergillus fumigatus isolated from human incubated for 72 hrs followed by serial sub-cultivation for 72 hrs by serial dilution technique; format: functional; summary of the method: as §1
[20] = test system: Listeria monocytogenes; experiment: Antibacterial activity against Listeria monocytogenes NCTC 7973 incubated for 24 hrs followed by serial sub-cultivation for 24 hrs by microdilution; format: functional; details: NCTC 7973, 24 h; summary of the method: as §2
[21] = test system: Staphylococcus aureus; experiment: Antibacterial activity against Staphylococcus aureus ATCC 6538 incubated for 24 hrs followed by serial sub-cultivation for 24 hrs by microdilution method; format: functional; details: ATCC 6538, 24 h; summary of the method: as §2
[22] = test system: Staphylococcus aureus; experiment: Antibacterial activity against Staphylococcus aureus ATCC 6538 after 24 hrs by microdilution method; format: functional; details: ATCC 6538, 24 h; summary of the method: as §3
[23] = test system: Aspergillus niger; experiment: Ratio of bifonazole to compound for Aspergillus niger ATCC 6275; format: functional
[24] = test system: Aspergillus ochraceus; experiment: Ratio of bifonazole to compound for Aspergillus ochraceus ATCC 12066; format: functional
[25] = test system: Salmonella typhimurium; experiment: Antibacterial activity against Salmonella Typhimurium ATCC 13311 after 24 hrs by microdilution method; format: functional, Salmonella enterica subsp. enterica serovar Typhimurium; details: Salmonella enterica, ATCC 13311, 24 h; summary of the method: as §3
[26] = test system: Micrococcus flavus; experiment: Antibacterial activity against Micrococcus flavus ATCC 10240 incubated for 24 hrs followed by serial sub-cultivation for 24 hrs by microdilution; format: functional; details: ATCC 10240, 24 h; summary of the method: as §2
[27] = test system: Talaromyces funiculosus; experiment: Ratio of bifonazole to compound for Penicillium funiculosum ATCC 36839; format: functional
[28] = test system: Talaromyces funiculosus; experiment: Antifungal activity against Penicillium funiculosum ATCC 36839 incubated for 72 hrs followed by serial sub-cultivation for 72 hrs by serial dilution technique; format: functional; details: ATCC 36839, 72 h; summary of the method: as §1
[29] = test system: Escherichia coli; experiment: Antibacterial activity against Escherichia coli ATCC 35210 after 24 hrs by microdilution method; format: functional; details: ATCC 35210, 24 h; summary of the method: as §3
[30] = test system: Aspergillus flavus; experiment: Antifungal activity against Aspergillus flavus ATCC 9643 after 72 hrs by serial dilution technique; format: functional; details: ATCC 9643, 72 h; summary of the method: as §4
[31] = test system: Pseudomonas aeruginosa; experiment: Antibacterial activity against Pseudomonas aeruginosa ATCC 27853 incubated for 24 hrs followed by serial sub-cultivation for 24 hrs by microdilution; format: functional; details: ATCC 27853, 24 h; summary of the method: as §2
[32] = test system: Aspergillus flavus; experiment: Antifungal activity against Aspergillus flavus ATCC 9643 incubated for 72 hrs followed by serial sub-cultivation for 72 hrs by serial dilution technique; format: functional; details: ATCC 9643, 72 h; summary of the method: as §1
[33] = test system: Aspergillus fumigatus; experiment: Ratio of ketoconazole to compound for Aspergillus fumigatus isolated from human; format: functional
[34] = test system: Trichoderma viride; experiment: Antifungal activity against Trichoderma viride IAM 5061 after 72 hrs by serial dilution technique; format: functional; details: IAM 5061, 72 h; summary of the method: as §4
[35] = test system: Aspergillus ochraceus; experiment: Antifungal activity against Aspergillus ochraceus ATCC 12066 after 72 hrs by serial dilution technique; format: functional; details: ATCC 12066, 72 h; summary of the method: as §4
[36] = test system: Candida albicans; experiment: Ratio of bifonazole to compound for Candida albicans isolated from human; format: functional
[37] = test system: Pseudomonas aeruginosa; experiment: Antibacterial activity against Pseudomonas aeruginosa ATCC 27853 after 24 hrs by microdilution method; format: functional; details: ATCC 27853, 24 h; summary of the method: as §3
[38] = test system: Penicillium ochrochloron; experiment: Antifungal activity against Penicillium ochrochloron ATCC 9112 incubated for 72 hrs followed by serial sub-cultivation for 72 hrs by serial dilution technique; format: functional; details: ATCC 9112, 72 h; summary of the method: as §1
[39] = test system: Escherichia coli; experiment: Antibacterial activity against Escherichia coli ATCC 35210 incubated for 24 hrs followed by serial sub-cultivation for 24 hrs by microdilution; format: functional; details: ATCC 35210, 24 h; summary of the method: as §2
[40] = test system: Aspergillus niger; experiment: Antifungal activity against Aspergillus niger ATCC 6275 after 72 hrs by serial dilution technique; format: functional; details: ATCC 6275, 72 h; summary of the method: as §4
[41] = test system: Candida albicans; experiment: Antifungal activity against Candida albicans isolated from human after 72 hrs by serial dilution technique; format: functional; summary of the method: as §4
[42] = test system: Micrococcus flavus; experiment: Antibacterial activity against Micrococcus flavus ATCC 10240 after 24 hrs by microdilution method; format: functional; details: ATCC 10240, 24 h; summary of the method: as §3
[43] = test system: Penicillium ochrochloron; experiment: Ratio of bifonazole to compound for Penicillium ochrochloron ATCC 9112; format: functional

MIC [6]: 91.7 µM (≈ 30 µg/mL)
MIC [7]: 76.5 µM (≈ 25 µg/mL)
MIC [9]: 30.6 µM (≈ 10 µg/mL)
MIC [13]: 30.6 µM (≈ 10 µg/mL)
MIC [15]: 30.6 µM (≈ 10 µg/mL)
MIC [17]: 45.9 µM (≈ 15 µg/mL)
MIC [22]: 61.2 µM (≈ 20 µg/mL)
MIC [25]: 61.2 µM (≈ 20 µg/mL)
MIC [29]: 45.9 µM (≈ 15 µg/mL)
MIC [30]: 30.6 µM (≈ 10 µg/mL)
MIC [34]: 30.6 µM (≈ 10 µg/mL)
MIC [35]: 30.6 µM (≈ 10 µg/mL)
MIC [37]: 61.2 µM (≈ 20 µg/mL)
MIC [40]: 30.6 µM (≈ 10 µg/mL)
MIC [41]: 45.9 µM (≈ 15 µg/mL)
MIC [42]: 30.6 µM (≈ 10 µg/mL)
SMILES: CNc1nc(C)c(C(=O)/C=C/c2cccc(Cl)c2Cl)s1
Ratio [1]: 10
MFC [2]: 61.2 µM (≈ 20 µg/mL)
MBC [3]: 61.2 µM (≈ 20 µg/mL)
MFC [4]: 61.2 µM (≈ 20 µg/mL)
MFC [5]: 61.2 µM (≈ 20 µg/mL)
Ratio [8]: 10
MBC [10]: 76.5 µM (≈ 25 µg/mL)
Ratio [11]: 10
Ratio [12]: 10
MBC [14]: 76.5 µM (≈ 25 µg/mL)
Ratio [16]: 10
MFC [18]: 61.2 µM (≈ 20 µg/mL)
MFC [19]: 61.2 µM (≈ 20 µg/mL)
MBC [20]: 91.7 µM (≈ 30 µg/mL)
MBC [21]: 91.7 µM (≈ 30 µg/mL)
Ratio [23]: 10
Ratio [24]: 10
MBC [26]: 91.7 µM (≈ 30 µg/mL)
Ratio [27]: 10
MFC [28]: 61.2 µM (≈ 20 µg/mL)
MBC [31]: 91.7 µM (≈ 30 µg/mL)
MFC [32]: 76.5 µM (≈ 25 µg/mL)
Ratio [33]: 10
Ratio [36]: 10
MFC [38]: 61.2 µM (≈ 20 µg/mL)
MBC [39]: 61.2 µM (≈ 20 µg/mL)
Ratio [43]: 10
